Source: ChEMBL document CHEMBL1811752, “Synthesis and pharmacological characterization of bicyclic triple reuptake inhibitor 3-aryl octahydrocyclopenta[c]pyrrole analogues” (J Med Chem, 2011)

Experiments:
[1] = target: Sodium-dependent dopamine transporter (Homo sapiens, UniProt Q01959); experiment: Inhibition of dopamine reuptake at DAT expressed in CHO-K1 cells; assay type: cell-based
[2] = target: Sodium-dependent noradrenaline transporter (Homo sapiens, UniProt P23975); experiment: Inhibition of norepinephrine reuptake at NET expressed in MDCK cells; assay type: cell-based
[3] = target: Sodium-dependent serotonin transporter (Homo sapiens, UniProt P31645); experiment: Inhibition of serotonin reuptake at SERT expressed in HEK293 cells; assay type: cell-based
Cytochrome P450 2D6 = Cytochrome P450 2D6 (Homo sapiens, UniProt P10635); experiment: Inhibition of CYP2D6 in human liver microsomes by LC-MS/MS analysis; assay type: ADME, Microsome
Summary of the method: (§1)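 Human liver microsomes incubated with isoform-specific substrates and compound, typically 0.1–25 μM. Metabolite formation read by LC-MS/MS, […]. IC50 calculated from the decrease in metabolite formation relative to vehicle control.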

Cytochrome P450 2C19 = Cytochrome P450 2C19 (Homo sapiens, UniProt P33261); experiment: Inhibition of CYP2C19 in human liver microsomes by LC-MS/MS analysis; assay type: ADME, Microsome; summary of the method: as §1
[4] = Half life in human liver microsomes at 3 uM by LC-MS/MS analysis; assay type: ADME, Microsome
Summary of the method: (§2)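 Human or mouse liver microsomes (0.5 mg/mL) incubated with 3 μM compound at 37 °C. Reaction started with NADPH and stopped with methanol containing internal standard. Loss of compound followed over 45 min by LC-MS/MS. Peak area ratio to internal standard plotted against time and the slope of the line taken.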

Cytochrome P450 2C9 = Cytochrome P450 2C9 (Homo sapiens, UniProt P11712); experiment: Inhibition of CYP2C9 in human liver microsomes by LC-MS/MS analysis; assay type: ADME, Microsome; summary of the method: as §1
Cytochrome P450 3A4 = Cytochrome P450 3A4 (Homo sapiens, UniProt P08684); experiment: Inhibition of CYP3A4 in human liver microsomes by LC-MS/MS analysis; assay type: ADME, Microsome; summary of the method: as §1
CYP1A = target: T1, CYP1A (Homo sapiens, UniProt P04798+P05177); experiment: Inhibition of CYP1A in human liver microsomes by LC-MS/MS analysis; assay type: ADME, Microsome; summary of the method: as §1
T1 sequence (P04798 whole entry): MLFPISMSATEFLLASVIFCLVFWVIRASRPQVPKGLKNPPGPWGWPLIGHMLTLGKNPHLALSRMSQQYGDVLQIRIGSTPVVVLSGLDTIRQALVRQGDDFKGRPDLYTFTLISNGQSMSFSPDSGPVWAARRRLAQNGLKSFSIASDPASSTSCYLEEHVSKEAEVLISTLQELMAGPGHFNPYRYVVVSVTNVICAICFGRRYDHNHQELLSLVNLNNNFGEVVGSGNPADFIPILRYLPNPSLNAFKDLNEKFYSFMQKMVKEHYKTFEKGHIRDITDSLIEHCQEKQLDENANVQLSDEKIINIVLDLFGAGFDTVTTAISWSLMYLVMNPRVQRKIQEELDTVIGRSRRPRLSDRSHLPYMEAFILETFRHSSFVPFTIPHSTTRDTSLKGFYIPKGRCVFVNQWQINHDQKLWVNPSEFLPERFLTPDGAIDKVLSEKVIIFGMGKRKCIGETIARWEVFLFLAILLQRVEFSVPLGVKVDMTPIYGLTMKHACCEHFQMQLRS
T1 sequence (P05177 whole entry): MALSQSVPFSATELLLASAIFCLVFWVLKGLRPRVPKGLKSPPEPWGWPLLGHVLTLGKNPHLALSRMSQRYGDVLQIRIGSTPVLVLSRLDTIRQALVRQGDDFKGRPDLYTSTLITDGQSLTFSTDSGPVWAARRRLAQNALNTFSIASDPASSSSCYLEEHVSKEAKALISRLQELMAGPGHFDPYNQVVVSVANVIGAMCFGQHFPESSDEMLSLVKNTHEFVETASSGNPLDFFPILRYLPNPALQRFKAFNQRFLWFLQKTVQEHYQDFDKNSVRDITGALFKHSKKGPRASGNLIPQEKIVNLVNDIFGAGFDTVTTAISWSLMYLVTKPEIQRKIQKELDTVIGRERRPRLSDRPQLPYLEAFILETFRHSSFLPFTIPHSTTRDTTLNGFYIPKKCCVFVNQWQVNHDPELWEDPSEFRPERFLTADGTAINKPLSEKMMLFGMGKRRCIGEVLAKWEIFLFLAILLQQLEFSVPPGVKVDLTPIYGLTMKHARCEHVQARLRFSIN

[5] = Half life in mouse liver microsomes at 3 uM by LC-MS/MS analysis; assay type: ADME, Microsome; summary of the method: as §2
[6] = target: Voltage-gated inwardly rectifying potassium channel KCNH2 (Homo sapiens, UniProt Q12809); experiment: Inhibition of human ERG expressed in CHO cells by high throughput single cell planar patch clamp method; assay type: cell-based
Chain of Voltage-gated inwardly rectifying potassium channel KCNH2 (Q12809 whole entry): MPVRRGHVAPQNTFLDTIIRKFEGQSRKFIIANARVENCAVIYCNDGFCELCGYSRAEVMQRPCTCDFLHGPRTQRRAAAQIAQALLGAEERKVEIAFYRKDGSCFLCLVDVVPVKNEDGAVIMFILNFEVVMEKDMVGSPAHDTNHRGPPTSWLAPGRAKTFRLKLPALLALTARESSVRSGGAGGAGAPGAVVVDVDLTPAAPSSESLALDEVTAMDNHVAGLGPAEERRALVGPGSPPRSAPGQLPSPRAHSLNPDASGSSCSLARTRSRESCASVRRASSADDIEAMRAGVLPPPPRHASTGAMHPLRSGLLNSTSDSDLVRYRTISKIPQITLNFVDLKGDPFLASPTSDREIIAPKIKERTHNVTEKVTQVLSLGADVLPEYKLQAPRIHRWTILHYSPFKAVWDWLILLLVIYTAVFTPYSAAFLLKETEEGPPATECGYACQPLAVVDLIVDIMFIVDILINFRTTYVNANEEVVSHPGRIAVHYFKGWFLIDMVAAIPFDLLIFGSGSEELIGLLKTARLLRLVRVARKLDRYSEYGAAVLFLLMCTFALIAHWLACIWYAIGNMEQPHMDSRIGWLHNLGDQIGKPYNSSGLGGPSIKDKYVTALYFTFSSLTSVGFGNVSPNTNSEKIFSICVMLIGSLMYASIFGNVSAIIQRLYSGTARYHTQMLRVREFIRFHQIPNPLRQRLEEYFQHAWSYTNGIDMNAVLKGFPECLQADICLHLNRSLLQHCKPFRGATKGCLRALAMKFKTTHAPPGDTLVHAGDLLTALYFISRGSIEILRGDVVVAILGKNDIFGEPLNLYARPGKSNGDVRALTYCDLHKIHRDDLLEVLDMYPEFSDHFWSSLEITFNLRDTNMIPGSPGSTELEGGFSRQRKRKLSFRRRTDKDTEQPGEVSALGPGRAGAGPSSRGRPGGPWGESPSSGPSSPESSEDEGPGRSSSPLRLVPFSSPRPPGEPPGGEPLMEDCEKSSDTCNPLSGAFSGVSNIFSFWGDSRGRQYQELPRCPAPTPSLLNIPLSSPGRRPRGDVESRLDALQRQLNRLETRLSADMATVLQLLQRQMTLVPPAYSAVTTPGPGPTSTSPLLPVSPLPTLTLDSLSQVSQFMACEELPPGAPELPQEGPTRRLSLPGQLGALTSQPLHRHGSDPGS

Chain of Sodium-dependent dopamine transporter (Q01959 whole entry): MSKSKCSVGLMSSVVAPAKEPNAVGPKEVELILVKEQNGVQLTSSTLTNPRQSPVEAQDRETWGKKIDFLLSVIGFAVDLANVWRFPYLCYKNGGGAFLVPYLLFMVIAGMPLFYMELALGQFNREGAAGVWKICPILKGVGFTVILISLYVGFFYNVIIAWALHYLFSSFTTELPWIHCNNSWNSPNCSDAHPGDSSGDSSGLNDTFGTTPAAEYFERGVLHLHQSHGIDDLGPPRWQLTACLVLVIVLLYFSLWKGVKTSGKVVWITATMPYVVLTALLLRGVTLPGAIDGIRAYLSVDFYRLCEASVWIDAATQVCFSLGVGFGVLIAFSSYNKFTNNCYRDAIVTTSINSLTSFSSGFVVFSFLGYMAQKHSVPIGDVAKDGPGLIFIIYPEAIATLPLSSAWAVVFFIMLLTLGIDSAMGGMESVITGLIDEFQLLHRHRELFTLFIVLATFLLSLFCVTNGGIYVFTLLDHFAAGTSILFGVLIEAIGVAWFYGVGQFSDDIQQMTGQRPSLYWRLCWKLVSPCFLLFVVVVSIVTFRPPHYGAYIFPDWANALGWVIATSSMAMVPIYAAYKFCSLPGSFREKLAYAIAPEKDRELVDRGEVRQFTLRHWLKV
Chain of Cytochrome P450 2C9 (P11712 whole entry): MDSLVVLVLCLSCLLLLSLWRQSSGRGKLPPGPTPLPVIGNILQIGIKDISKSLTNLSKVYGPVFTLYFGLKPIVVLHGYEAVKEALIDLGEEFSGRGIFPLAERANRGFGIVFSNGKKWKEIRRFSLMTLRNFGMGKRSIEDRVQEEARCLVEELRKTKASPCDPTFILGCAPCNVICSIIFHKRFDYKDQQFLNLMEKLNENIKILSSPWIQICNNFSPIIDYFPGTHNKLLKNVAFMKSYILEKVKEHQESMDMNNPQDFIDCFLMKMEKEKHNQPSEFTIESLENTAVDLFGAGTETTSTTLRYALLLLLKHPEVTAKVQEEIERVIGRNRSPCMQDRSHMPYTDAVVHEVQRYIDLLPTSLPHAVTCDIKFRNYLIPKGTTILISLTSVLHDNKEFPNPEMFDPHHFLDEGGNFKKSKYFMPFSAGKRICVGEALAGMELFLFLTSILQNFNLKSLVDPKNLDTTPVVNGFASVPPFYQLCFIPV
Chain of Cytochrome P450 2C19 (P33261 whole entry): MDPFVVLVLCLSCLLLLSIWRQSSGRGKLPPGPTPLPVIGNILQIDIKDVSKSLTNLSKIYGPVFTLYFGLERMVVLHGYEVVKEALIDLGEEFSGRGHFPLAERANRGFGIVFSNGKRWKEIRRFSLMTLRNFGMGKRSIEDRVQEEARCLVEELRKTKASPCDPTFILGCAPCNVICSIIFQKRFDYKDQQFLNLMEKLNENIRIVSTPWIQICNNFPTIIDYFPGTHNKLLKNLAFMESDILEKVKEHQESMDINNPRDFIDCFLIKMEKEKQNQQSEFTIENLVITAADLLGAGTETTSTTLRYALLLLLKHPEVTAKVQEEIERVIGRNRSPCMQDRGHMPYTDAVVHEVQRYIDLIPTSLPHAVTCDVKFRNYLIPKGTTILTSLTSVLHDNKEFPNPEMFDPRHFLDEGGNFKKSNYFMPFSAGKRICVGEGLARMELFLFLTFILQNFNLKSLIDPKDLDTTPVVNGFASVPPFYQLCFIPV
Chain of Cytochrome P450 3A4 (P08684 whole entry): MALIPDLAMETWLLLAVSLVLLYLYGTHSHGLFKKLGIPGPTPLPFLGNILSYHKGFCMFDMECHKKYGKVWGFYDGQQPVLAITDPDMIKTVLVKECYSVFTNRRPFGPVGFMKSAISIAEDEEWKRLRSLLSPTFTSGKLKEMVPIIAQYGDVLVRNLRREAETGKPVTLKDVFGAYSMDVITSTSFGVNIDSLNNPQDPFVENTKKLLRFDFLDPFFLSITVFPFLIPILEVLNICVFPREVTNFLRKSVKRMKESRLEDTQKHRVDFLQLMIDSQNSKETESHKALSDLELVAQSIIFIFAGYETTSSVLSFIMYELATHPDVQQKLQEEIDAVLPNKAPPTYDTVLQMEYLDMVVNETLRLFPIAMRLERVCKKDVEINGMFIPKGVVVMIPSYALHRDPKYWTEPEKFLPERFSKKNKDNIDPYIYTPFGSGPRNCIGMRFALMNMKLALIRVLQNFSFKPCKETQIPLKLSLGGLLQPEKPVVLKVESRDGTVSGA
Chain of Sodium-dependent noradrenaline transporter (P23975 whole entry): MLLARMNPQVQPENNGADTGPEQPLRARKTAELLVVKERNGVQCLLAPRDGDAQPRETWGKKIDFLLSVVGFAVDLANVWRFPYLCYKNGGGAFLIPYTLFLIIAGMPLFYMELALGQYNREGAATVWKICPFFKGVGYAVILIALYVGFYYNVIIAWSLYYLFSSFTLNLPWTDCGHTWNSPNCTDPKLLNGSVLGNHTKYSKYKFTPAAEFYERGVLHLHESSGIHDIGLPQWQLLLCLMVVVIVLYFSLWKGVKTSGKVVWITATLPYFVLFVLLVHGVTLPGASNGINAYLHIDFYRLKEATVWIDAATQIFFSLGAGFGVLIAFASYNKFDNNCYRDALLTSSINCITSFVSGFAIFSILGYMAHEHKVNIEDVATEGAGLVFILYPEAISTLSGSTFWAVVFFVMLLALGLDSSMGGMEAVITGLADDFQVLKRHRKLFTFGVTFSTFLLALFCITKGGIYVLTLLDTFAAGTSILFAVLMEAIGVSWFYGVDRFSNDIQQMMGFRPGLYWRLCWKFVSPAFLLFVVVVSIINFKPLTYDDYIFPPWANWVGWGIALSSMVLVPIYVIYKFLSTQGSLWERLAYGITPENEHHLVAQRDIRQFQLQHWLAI
Chain of Sodium-dependent serotonin transporter (P31645 whole entry): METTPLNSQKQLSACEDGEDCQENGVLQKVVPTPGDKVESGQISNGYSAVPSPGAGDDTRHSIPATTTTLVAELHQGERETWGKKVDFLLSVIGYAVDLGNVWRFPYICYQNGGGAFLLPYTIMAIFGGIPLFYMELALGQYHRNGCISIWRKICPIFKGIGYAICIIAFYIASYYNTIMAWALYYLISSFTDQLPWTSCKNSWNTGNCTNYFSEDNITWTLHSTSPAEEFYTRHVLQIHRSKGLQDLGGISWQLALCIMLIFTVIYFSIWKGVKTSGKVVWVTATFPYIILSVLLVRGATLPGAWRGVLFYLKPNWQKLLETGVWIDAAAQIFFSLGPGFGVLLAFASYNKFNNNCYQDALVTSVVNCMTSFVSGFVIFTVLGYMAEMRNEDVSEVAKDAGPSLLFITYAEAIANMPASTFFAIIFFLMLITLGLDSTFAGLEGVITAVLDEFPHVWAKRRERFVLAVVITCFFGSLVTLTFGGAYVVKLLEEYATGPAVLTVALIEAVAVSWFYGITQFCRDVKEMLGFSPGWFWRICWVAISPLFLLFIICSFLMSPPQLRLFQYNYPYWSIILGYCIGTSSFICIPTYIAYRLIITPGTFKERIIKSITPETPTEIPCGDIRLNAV
Chain of Cytochrome P450 2D6 (P10635 whole entry, canonical isoform): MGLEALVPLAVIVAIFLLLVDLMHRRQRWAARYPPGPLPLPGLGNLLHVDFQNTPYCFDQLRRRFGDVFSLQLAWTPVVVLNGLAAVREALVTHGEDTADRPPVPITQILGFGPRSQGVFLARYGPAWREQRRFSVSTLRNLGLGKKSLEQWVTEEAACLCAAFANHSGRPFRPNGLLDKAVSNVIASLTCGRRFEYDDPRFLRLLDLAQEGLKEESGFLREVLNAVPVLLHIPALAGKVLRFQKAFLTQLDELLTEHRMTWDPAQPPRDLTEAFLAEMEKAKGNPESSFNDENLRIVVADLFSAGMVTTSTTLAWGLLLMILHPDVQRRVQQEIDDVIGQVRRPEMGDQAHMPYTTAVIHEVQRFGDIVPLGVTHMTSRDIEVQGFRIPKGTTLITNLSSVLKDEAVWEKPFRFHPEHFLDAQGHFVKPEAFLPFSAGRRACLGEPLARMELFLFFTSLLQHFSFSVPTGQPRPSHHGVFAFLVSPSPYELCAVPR

Structure (SMILES)	IC50 [1] [nM]	IC50 [2] [nM]	IC50 [3] [nM]	IC50 (Cytochrome P450 2D6) [nM]	IC50 (Cytochrome P450 2C19) [nM]	half-life at 3 µM [4] [min]	IC50 (Cytochrome P450 2C9) [nM]	IC50 (Cytochrome P450 3A4) [nM]	IC50 (CYP1A) [nM]	half-life at 3 µM [5] [min]	IC50 [6] [nM]
CN1C[C@@H]2CCC[C@]2(c2ccc(Cl)c(Cl)c2)C1 (racemic)	67.6	24	8.91	–	–	–	–	–	–	–	–
c1ccc2cc([C@@]34CCC[C@@H]3CNC4)ccc2c1	30.2	60.3	120	10800	7190	28	14400	10700	710	56	–
COc1ccc([C@]23CCC[C@H]2CN(C)C3)cc1 (racemic)	> 10000	> 10000	4.47	–	–	–	–	–	–	–	–
CN1C[C@@H]2CCCC[C@]2(c2ccc(F)c(F)c2)C1 (racemic)	417	2340	1230	–	–	–	–	–	–	–	–
CN1C[C@@H]2CCCC[C@]2(c2ccc3ccccc3c2)C1	309	724	6.92	560	–	46	–	–	–	18	–
CN1C[C@@H]2CCC[C@]2(c2ccc3ccccc3c2)C1	182	209	2.29	2610	–	36	–	–	–	18	–
CCN1C[C@@H]2CCCC[C@]2(c2ccc(Cl)c(Cl)c2)C1 (single isomer, unassigned)	10	38	69.2	2920	> 25000	55	> 5000	> 5000	4230	33	4330
CN1C[C@@H]2CCCC[C@]2(c2ccc3ccccc3c2)C1 (racemic)	20.4	537	4.79	–	–	–	–	–	–	–	–
Clc1ccc([C@@]23CCCC[C@@H]2CNC3)cc1Cl	83.2	204	91.2	7930	> 25000	> 300	> 25000	12800	6140	> 300	3640
Clc1ccc([C@]23CCCC[C@@H]2CNC3)cc1Cl (racemic; 19b)	457	2140	1910	–	–	–	–	–	–	–	–
c1ccc2cc([C@]34CCC[C@H]3CNC4)ccc2c1	33.9	14.1	13.5	9420	> 25000	25	> 25000	2650	4130	26	–
CN1C[C@@H]2CCC[C@]2(c2ccc(F)c(F)c2)C1 (racemic)	2820	6460	1100	–	–	–	–	–	–	–	–
CN1C[C@@H]2CCC[C@]2(c2ccc3ccccc3c2)C1 (racemic)	100	468	3.55	–	–	–	–	–	–	–	–
Clc1ccc(C[C@]23CCCC[C@H]2CNC3)cc1Cl	501	5370	661	–	–	–	–	–	–	–	–
CN1C[C@@H]2CCC[C@]2(c2ccc(Cl)c(Cl)c2)C1 (single isomer, unassigned)	47.9	95.5	83.2	4350	2220	28	9830	12700	1490	27	–
CN1C[C@@H]2CCC[C@]2(c2cc(Cl)cc(Cl)c2)C1 (racemic)	9770	4270	331	–	–	–	–	–	–	–	–
CN1C[C@@H]2CCCC[C@]2(Cc2ccc(Cl)c(Cl)c2)C1 (stereo in doubt)	490	4470	339	–	–	–	–	–	–	–	–
COc1ccc([C@]23CCCC[C@H]2CN(C)C3)cc1OC (racemic)	9770	5890	34.7	–	–	–	–	–	–	–	–

Structure (SMILES)	IC50 [1] [nM]	IC50 [2] [nM]	IC50 [3] [nM]	IC50 (Cytochrome P450 2D6) [nM]	IC50 (Cytochrome P450 2C19) [nM]	half-life at 3 µM [4] [min]	IC50 (Cytochrome P450 2C9) [nM]	IC50 (Cytochrome P450 3A4) [nM]	IC50 (CYP1A) [nM]	half-life at 3 µM [5] [min]	IC50 [6] [nM]
CN1C[C@H]2CCC[C@@]2(c2ccc3ccccc3c2)C1	28.8	191	14.5	12800	–	19	–	–	–	18	–
COc1cccc([C@]23CCC[C@H]2CN(C)C3)c1 (racemic)	> 10000	> 10000	692	–	–	–	–	–	–	–	–
CN1C[C@@H]2CCCC[C@]2(c2ccc(Cl)c(Cl)c2)C1	14.1	141	107	8000	> 25000	62	> 25000	5280	3000	35	2320
COc1cccc([C@]23CCCC[C@H]2CN(C)C3)c1 (racemic)	3390	2450	148	–	–	–	–	–	–	–	–
CN1C[C@H]2CCCC[C@@]2(Cc2ccc(Cl)c(Cl)c2)C1 (stereo in doubt)	479	3800	5.5	< 50	–	121	–	–	–	25	–
Clc1ccc(C[C@@]23CCCC[C@@H]2CNC3)cc1Cl	158	2950	49	< 50	–	> 300	–	–	–	> 300	–
CN1C[C@@H]2CCCC[C@]2(c2cccc3ccccc23)C1 (racemic)	1320	417	162	–	–	–	–	–	–	–	–
CN1C[C@@H]2CCCC[C@]2(c2ccc(Cl)cc2Cl)C1 (racemic)	1290	912	347	–	–	–	–	–	–	–	–
CN1C[C@@H]2CCCC[C@]2(c2ccccc2)C1 (racemic)	1580	562	724	–	–	–	–	–	–	–	–
CN1C[C@H]2CCCC[C@@]2(c2ccc3ccccc3c2)C1	61.7	537	12.6	13600	–	17	–	–	–	7	–
CCN1C[C@H]2CCCC[C@@]2(c2ccc(Cl)c(Cl)c2)C1	25.1	26.9	45.7	250	17900	68	> 5000	> 5000	> 25000	52	4730
Clc1ccc([C@]23CCC[C@H]2CNC3)cc1Cl (single isomer, unassigned)	141	209	501	2470	1900	22	4010	9170	530	56	6400
COc1ccc([C@]23CCCC[C@H]2CN(C)C3)cc1 (racemic)	1000	14100	129	–	–	–	–	–	–	–	–
CN1C[C@H]2CCCC[C@@]2(c2cccc3ccccc23)C1	2450	204	33.1	–	–	–	–	–	–	–	–
Clc1ccc([C@]23CCCC[C@@H]2CNC3)cc1Cl (racemic; 19a)	1020	6030	1820	–	–	–	–	–	–	–	–
Clc1ccc([C@]23CCCC[C@H]2CNC3)cc1Cl (racemic)	204	112	115	–	–	–	–	–	–	–	–
CN1C[C@@H]2CCCC[C@]2(c2cccc3ccccc23)C1	3310	> 10000	977	–	–	–	–	–	–	–	–
